From ChEMBL document CHEMBL5154667, “Discovery of 9,10-dihydrophenanthrene derivatives as SARS-CoV-2 3CLpro inhibitors for treating COVID-19” (Eur J Med Chem, 2022)

Legend:
[1] = molecular target: T1, Replicase polyprotein 1ab (Severe acute respiratory syndrome coronavirus 2, UniProt P0DTD1); assay: Inhibition of SARS-CoV-2 3CL protease using Dabcyl-KNSTLQSGLRKE-Edan as substrate incubated for 30 mins and measured by FRET assay
Method in brief: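 Recombinant SARS-CoV-2 3CLpro, expressed and purified in-house, at 4 μg/mL final. Preincubated with compound (in DMSO) for 30 min at 37 °C in 0.1 M PBS pH 7.4 with 1 mM EDTA. Mean ± SD of at least three independent experiments.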

[2] = molecular target: Replicase polyprotein 1ab (Severe acute respiratory syndrome-related coronavirus, UniProt P0C6X7); assay: Inhibition of SARS-CoV 3CL protease using Dabcyl-KNSTLQSGLRKE-Edan as substrate incubated for 30 mins and measured by FRET assay
Method in brief: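 SARS-CoV 3CLpro, expressed and purified in-house like the SARS-CoV-2 enzyme, at 30 μg/mL final. Preincubated with compound for 30 min at 37 °C in 0.1 M PBS pH 7.4 with 1 mM EDTA. Mean ± SD of at least three independent runs.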

[3] = Metabolic stability in human liver microsomes assessed as UGT-mediated metabolism at 20 uM and measured as half-life by LC-UV analysis; assay type: ADME, Microsome
Method in brief: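 Phase II: compound 20 μM with HLMs 0.2 mg/mL in 50 mM Tris-HCl pH 7.4 with 5 mM MgCl₂. After 3 min at 37 °C, started with 2 mM UDPGA. Quenched with cold acetonitrile at 0–90 min, centrifuged, supernatant analysed by LC-UV for half-life. 7-Hydroxycoumarin was the reference substrate.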

[4] = molecular target: T1, Replicase polyprotein 1ab; assay: Mixed type inhibition of SARS-CoV-2 3CL protease using Dabcyl-KNSTLQSGLRKE-Edan as substrate incubated for 30 mins and measured by Lineweaver-Burk plot analysis
[5] = Stability of the compound in simulated gastric fluid; assay type: ADME; conditions: simulated gi fluid
Method in brief: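 Simulated gastric fluid: pepsin 400 mg and 656 μL 1 M HCl in 40 mL water. Analyte 20 μM in SGF at 37 °C, sampled 0–90 min. Quenched with equal volume cold acetonitrile, centrifuged (20,000×g, 4 °C, 30 min), analysed by LC-UV.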

[6] = Metabolic stability in human liver microsomes assessed as CYP-mediated metabolism at 20 uM and measured as half-life by LC-UV analysis; assay type: ADME, Microsome
[7] = Stability in human plasma measured by LC-UV analysis; assay type: ADME, cell-free
Method in brief: (§1)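 Incubated at 37 °C in 100 mM PBS pH 7.4, as printed for the human plasma stability test. Sampled at 0, 15, 30 min and 1–12 h; proteins precipitated with cold acetonitrile. Centrifuged at 20,000×g, 4 °C, 30 min; supernatant analysed by LC-UV.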

[8] = Stability in human plasma assessed as half-life measured by LC-UV analysis; assay type: ADME, cell-free; method in brief: as §1

| Structure (SMILES) | IC50 [1] [µM] | other results |
| --- | --- | --- |
| CC(=O)OCC1Cc2c(-c3ccncn3)cccc2-c2c(O)ccc(C)c21 (stereo not given) | > 100 |  |
| CC(=O)OCC1Cc2c(-c3cc(-c4ccccc4)ccn3)cccc2-c2c(O)ccc(C3CCCCC3)c21 (stereo not given) | 8.54 |  |
| CC(=O)OCC1Cc2c(-c3ccccn3)ccc(C)c2-c2c(O)ccc(C)c21 (stereo not given) | > 100 |  |
| CC(=O)OCC1Cc2c(-c3ncccn3)cccc2-c2c(O)ccc(C)c21 (stereo not given) | > 100 |  |
| CC(=O)OCC1Cc2c(-c3ccc(Br)cn3)cccc2-c2c(O)ccc(-c3ccc(Br)cc3)c21 (stereo not given) | 6.73 |  |
| CC(=O)OCC1Cc2c(-c3ccc(Cl)cn3)cccc2-c2c(O)ccc(C)c21 (stereo not given) | 35.8 |  |
| CC(=O)OCC1Cc2c(cccc2-c2ncnc3c2ncn3CC2CC2)-c2c(O)ccc(C)c21 (stereo not given) | > 100 |  |
| CC(=O)OCC1Cc2c(-c3ccccn3)cccc2-c2c(O)ccc(-c3ccc(C#N)cc3)c21 (stereo not given) | 19.3 |  |
| OCC1Cc2c(-c3cc(-c4ccccc4)ccn3)cccc2-c2c(O)ccc(-c3ccc(Br)cc3)c21 (stereo not given) | 1.55 | IC50 [2]: 5.35 µM; t1/2 [3]: > 1.5 h; Ki [4]: 6.09 µM; Stability [5]: Stable; t1/2 [6]: > 1.5 h; Stability [7]: Stable |
| CC(=O)OCC1Cc2c(-c3cc(Cl)ccn3)cccc2-c2c(O)ccc(-c3ccc(Br)cc3)c21 (stereo not given) | 4.79 | IC50 [2]: 5.44 µM |
| COc1ccc(-c2ccccn2)c2c1-c1c(O)ccc(C)c1C(COC(C)=O)C2 (stereo not given) | > 100 |  |
| CC(=O)OCC1Cc2c(-c3cc(C=O)ccn3)cccc2-c2c(O)ccc(-c3ccc(Br)cc3)c21 (stereo not given) | 3.32 | IC50 [2]: 3.2 µM |
| OCC1Cc2c(-c3ccc(F)cn3)cccc2-c2c(O)ccc(-c3ccc(Br)cc3)c21 (stereo not given) | 5.39 |  |
| O=Cc1ccnc(-c2cccc3c2CC(CO)c2c(-c4ccc(Br)cc4)ccc(O)c2-3)c1 (stereo not given) | 1.81 | IC50 [2]: 5.32 µM; t1/2 [3]: 81.88 h; t1/2 [8]: 8.97 h; Ki [4]: 7.64 µM; Stability [5]: Stable; t1/2 [6]: 32.09 h |
| CC(=O)OCC1Cc2c(-c3cc(C#N)ccn3)cccc2-c2c(O)ccc(-c3ccc(Br)cc3)c21 (stereo not given) | 10.3 |  |
| CC(=O)OCC1Cc2c(-c3ccccn3)ccc(Br)c2-c2c(O)ccc(C)c21 (stereo not given) | > 100 |  |
| CC(=O)OCC1Cc2c(-c3cc(N4CCCC4)ccn3)cccc2-c2c(O)ccc(-c3ccc(Br)cc3)c21 (stereo not given) | 11.2 |  |
| CC(=O)OCC1Cc2c(-c3ccc(NCc4ccccc4)cn3)cccc2-c2c(O)ccc(-c3ccc(Br)cc3)c21 (stereo not given) | 3.31 | IC50 [2]: 5.79 µM |
| CC(=O)OCC1Cc2c(cccc2-n2cccn2)-c2c(O)ccc(C)c21 (stereo not given) | > 100 |  |
| CC(=O)OCC1Cc2c(-c3ccc(C)cn3)cccc2-c2c(O)ccc(-c3ccc(Br)cc3)c21 (stereo not given) | 5.25 |  |
| CC(=O)OCC1Cc2c(-c3ccccn3)cc(C)cc2-c2c(O)ccc(C)c21 (stereo not given) | 57.7 |  |
| C=CCn1cnc2c(-c3cccc4c3CC(COC(C)=O)c3c(C)ccc(O)c3-4)ncnc21 (stereo not given) | > 100 |  |
| CC(=O)OCC1Cc2c(-c3cc(C)ccn3)cccc2-c2c(O)ccc(C)c21 (stereo not given) | 68.2 |  |
| CC(=O)OCC1Cc2c(-c3ccccn3)cccc2-c2c(O)ccc(C3CCCCC3)c21 (stereo not given) | 9.06 |  |
| CC(=O)OCC1Cc2c(-c3ccc(Cl)cn3)cccc2-c2c(O)ccc(-c3ccc(Br)cc3)c21 (stereo not given) | 2.72 | IC50 [2]: 4.06 µM |
| CC(=O)OCC1Cc2c(cccc2-c2nccc3ccccc23)-c2c(O)ccc(C)c21 (stereo not given) | 14.2 |  |
| CC(=O)OCC1Cc2c(-c3cc(N4CCOCC4)ccn3)cccc2-c2c(O)ccc(-c3ccc(Br)cc3)c21 (stereo not given) | 7.39 |  |

| Structure (SMILES) | IC50 [1] [µM] | other results |
| --- | --- | --- |
| CC(=O)OCC1Cc2c(-c3ccc(N(C)C)cn3)cccc2-c2c(O)ccc(-c3ccc(Br)cc3)c21 (stereo not given) | 3.66 | IC50 [2]: 5.92 µM |
| CC(=O)OCC1Cc2c(-c3ccc(F)cn3)cccc2-c2c(O)ccc(C)c21 (stereo not given) | 66.8 |  |
| N#Cc1ccc(-c2cccc3c2CC(CO)c2c(-c4ccc(Br)cc4)ccc(O)c2-3)nc1 (stereo not given) | 10.7 |  |
| CC(=O)OCC1Cc2c(-c3ccc(C(C)=O)cn3)cccc2-c2c(O)ccc(-c3ccc(Br)cc3)c21 (stereo not given) | 5.83 |  |
| CC(=O)OCC1Cc2c(-c3ccc(C#N)cn3)cccc2-c2c(O)ccc(-c3ccc(Br)cc3)c21 (stereo not given) | 2.78 | IC50 [2]: 7.12 µM |
| CC(=O)OCC1Cc2c(ccc(C)c2-c2ccccn2)-c2c(O)ccc(C)c21 (stereo not given) | 53.8 |  |
| CC(=O)OCC1Cc2c(-c3ccccn3)cccc2-c2c(O)ccc(C)c21 (stereo not given) | 61.2 |  |
| CCc1ccc(O)c2c1C(COC(C)=O)Cc1c(-c3ccccn3)cccc1-2 (stereo not given) | 33.1 |  |
| CC(=O)OCC1Cc2c(-c3ccccn3)cccc2-c2c(O)ccc(Cc3ccccc3)c21 (stereo not given) | 11.4 |  |
| OCC1Cc2c(-c3ccc(Cl)cn3)cccc2-c2c(O)ccc(-c3ccc(Br)cc3)c21 (stereo not given) | 4.71 | IC50 [2]: 10.5 µM |
| CC(=O)OCC1Cc2c(-c3ccccn3)cccc2-c2c(O)ccc(-c3ccc(Br)cc3)c21 (stereo not given) | 6.44 |  |
| CC(=O)OCC1Cc2c(-c3cc(-c4ccccc4)ccn3)cccc2-c2c(O)ccc(C)c21 (stereo not given) | 5.65 |  |
| CC(=O)OCC1Cc2c(-c3ncccc3C)cccc2-c2c(O)ccc(C)c21 (stereo not given) | 58.9 |  |
| CC(=O)OCC1Cc2c(-c3ccc(F)cn3)cccc2-c2c(O)ccc(-c3ccc(Br)cc3)c21 (stereo not given) | 4.29 | IC50 [2]: 7.81 µM |
| CC(=O)OCC1Cc2c(-c3ccc(C=O)cn3)cccc2-c2c(O)ccc(-c3ccc(Br)cc3)c21 (stereo not given) | 8.89 |  |
| CC(=O)OCC1Cc2c(-c3ccccn3)ccc(F)c2-c2c(O)ccc(C)c21 (stereo not given) | > 100 |  |
| CC(=O)OCC1Cc2c(-c3ccccn3)ccc(Cl)c2-c2c(O)ccc(C)c21 (stereo not given) | 85.6 |  |
| CC(=O)OCC1Cc2c(-c3cc(-c4ccccc4)ccn3)cccc2-c2c(O)ccc(-c3ccc(Br)cc3)c21 (stereo not given) | 2.46 | IC50 [2]: 17.7 µM |
| CC(=O)OCC1Cc2c(-c3ccccn3)cccc2-c2c(O)ccc(C(C)C)c21 (stereo not given) | 29.5 |  |
| CC(=O)OCC1Cc2c(-c3ccc4ccccc4n3)cccc2-c2c(O)ccc(C)c21 (stereo not given) | 13.8 |  |
| CC(=O)OCC1Cc2c(-c3ccc(Br)cn3)cccc2-c2c(O)ccc(C)c21 (stereo not given) | 18.5 |  |
| CC(=O)OCC1Cc2c(-c3cc(C)ccn3)cccc2-c2c(O)ccc(-c3ccc(Br)cc3)c21 (stereo not given) | 9.82 |  |
| CC(=O)OCC1Cc2c(-c3cc4ccccc4cn3)cccc2-c2c(O)ccc(C)c21 (stereo not given) | 12 |  |
| CC(=O)OCC1Cc2c(-c3ccc(S(C)(=O)=O)cn3)cccc2-c2c(O)ccc(-c3ccc(Br)cc3)c21 (stereo not given) | 6.65 |  |
| CC(=O)OCC1Cc2c(-c3ccc(-c4ccccc4)cn3)cccc2-c2c(O)ccc(-c3ccc(Br)cc3)c21 (stereo not given) | 8.28 |  |
| C[C@]12CC[C@H]3[C@@H](CCC4=CC(=O)CC[C@@]43C)[C@@H]1CC[C@@H]2O [TESTOSTERONE] |  | t1/2 [6]: 0.4603 h |
| O=c1ccc2ccc(O)cc2o1 [UMBELLIFERONE] |  | t1/2 [3]: 0.2588 h |
